{"source": "ChEMBL document CHEMBL1795304", "about": "“Synthesis, antitumor and antimicrobial activities of 4-(4-chlorophenyl)-3-cyano-2-(β-O-glycosyloxy)-6-(thien-2-yl)-nicotinonitrile” (2011)", "format_in_all_cases": "functional", "key": {"MCF7 [1]": {"test_system": "MCF7", "assay": "Cytotoxicity against human MCF7 cells assessed as inhibition of cell viability at 25 ug/mL after 48 hrs by MTT assay", "conditions": "MCF7, 48 h", "in_short": "(§1)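 MCF7 cells kept in DMEM with 10% FBS, 2 mM L-glutamine and antibiotics at 37 °C, 5% CO2. Cells plated at 0.5 × 10⁵ per well in serum-free medium and exposed for 48 h to DMSO-dissolved compound (25, 50, 100 µg/mL). MTT then added for 4 h and formazan dissolved in acidified isopropanol. Absorbance read at 570 nm in triplicate, expressed as % viability versus untreated cells.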"}, "MCF7 [2]": {"test_system": "MCF7", "assay": "Cytotoxicity against human MCF7 cells assessed as inhibition of cell viability at 50 ug/mL after 48 hrs by MTT assay", "conditions": "MCF7, 48 h", "in_short": "as §1"}, "Pseudomonas aeruginosa": {"test_system": "Pseudomonas aeruginosa", "assay": "Antimicrobial activity against Pseudomonas aeruginosa at 1 ug/mL after 48 hrs by cup plate agar diffusion method", "conditions": "read-out: IZ", "in_short": "(§2)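 Cup plate agar diffusion. Compounds dissolved in DMSO at 1 µg/mL. Plates incubated 48 h at 37 °C, then inhibition zone diameter measured in mm. DMSO served as solvent control and ampicillin as reference.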"}, "Staphylococcus aureus": {"test_system": "Staphylococcus aureus", "assay": "Antimicrobial activity against Staphylococcus aureus at 1 ug/mL after 48 hrs by cup plate agar diffusion method", "conditions": "read-out: IZ", "in_short": "as §2"}, "MCF7 [3]": {"test_system": "MCF7", "assay": "Cytotoxicity against human MCF7 cells assessed as inhibition of cell viability at 100 ug/mL after 48 hrs by MTT assay", "conditions": "MCF7, 48 h", "in_short": "as §1"}, "Escherichia coli": {"test_system": "Escherichia coli", "assay": "Antimicrobial activity against Escherichia coli at 1 ug/mL after 48 hrs by cup plate agar diffusion method", "conditions": "read-out: IZ", "in_short": "as §2"}, "Bacillus subtilis": {"test_system": "Bacillus subtilis", "assay": "Antimicrobial activity against Bacillus subtilis at 1 ug/mL after 48 hrs by cup plate agar diffusion method", "conditions": "read-out: IZ", "in_short": "as §2"}}}
{"smiles": "N#Cc1c(-c2ccc(Cl)cc2)cc(-c2cccs2)nc1O[C@@H]1O[C@H](CO)[C@@H](O)[C@H](O)[C@H]1O", "values": [{"measurement": "inhibition at 25 µg/mL", "setting": "MCF7 [1]", "value": 0, "unit": "%"}, {"measurement": "inhibition at 50 µg/mL", "setting": "MCF7 [2]", "value": 0, "unit": "%"}, {"measurement": "zone of inhibition at 1 µg/mL", "setting": "Pseudomonas aeruginosa", "value": 0, "unit": "mm"}, {"measurement": "zone of inhibition at 1 µg/mL", "setting": "Staphylococcus aureus", "value": 3, "unit": "mm"}, {"measurement": "inhibition at 100 µg/mL", "setting": "MCF7 [3]", "value": 0, "unit": "%"}, {"measurement": "zone of inhibition at 1 µg/mL", "setting": "Escherichia coli", "value": 0, "unit": "mm"}, {"measurement": "zone of inhibition at 1 µg/mL", "setting": "Bacillus subtilis", "value": 1, "unit": "mm"}]}
{"smiles": "N#Cc1c(-c2ccc(Cl)cc2)cc(-c2cccs2)nc1O[C@@H]1O[C@H](CO)[C@@H](O)[C@H]1O", "values": [{"measurement": "inhibition at 25 µg/mL", "setting": "MCF7 [1]", "value": 0, "unit": "%"}, {"measurement": "inhibition at 50 µg/mL", "setting": "MCF7 [2]", "value": 0, "unit": "%"}, {"measurement": "zone of inhibition at 1 µg/mL", "setting": "Pseudomonas aeruginosa", "value": 28, "unit": "mm"}, {"measurement": "zone of inhibition at 1 µg/mL", "setting": "Staphylococcus aureus", "value": 10, "unit": "mm"}, {"measurement": "inhibition at 100 µg/mL", "setting": "MCF7 [3]", "value": 0, "unit": "%"}, {"measurement": "zone of inhibition at 1 µg/mL", "setting": "Escherichia coli", "value": 6, "unit": "mm"}, {"measurement": "zone of inhibition at 1 µg/mL", "setting": "Bacillus subtilis", "value": 7, "unit": "mm"}]}
{"smiles": "O=c1[nH]cc(F)c(=O)[nH]1", "note": "[FLUOROURACIL]", "values": [{"measurement": "inhibition at 25 µg/mL", "setting": "MCF7 [1]", "value": 0, "unit": "%"}, {"measurement": "inhibition at 50 µg/mL", "setting": "MCF7 [2]", "value": 0, "unit": "%"}, {"measurement": "inhibition at 100 µg/mL", "setting": "MCF7 [3]", "value": 7, "unit": "%"}]}
{"smiles": "N#Cc1c(-c2ccc(Cl)cc2)cc(-c2cccs2)nc1O[C@@H]1O[C@H](CO)[C@@H](O[C@@H]2O[C@H](CO)[C@H](O)[C@H](O)[C@H]2O)[C@H](O)[C@H]1O", "values": [{"measurement": "zone of inhibition at 1 µg/mL", "setting": "Pseudomonas aeruginosa", "value": 10, "unit": "mm"}, {"measurement": "zone of inhibition at 1 µg/mL", "setting": "Staphylococcus aureus", "value": 5, "unit": "mm"}, {"measurement": "zone of inhibition at 1 µg/mL", "setting": "Escherichia coli", "value": 0, "unit": "mm"}, {"measurement": "zone of inhibition at 1 µg/mL", "setting": "Bacillus subtilis", "value": 3, "unit": "mm"}]}
{"smiles": "CC(=O)OC[C@H]1O[C@@H](Oc2nc(-c3cccs3)cc(-c3ccc(Cl)cc3)c2C#N)[C@H](OC(C)=O)[C@@H](OC(C)=O)[C@@H]1OC(C)=O", "values": [{"measurement": "inhibition at 25 µg/mL", "setting": "MCF7 [1]", "value": 0, "unit": "%"}, {"measurement": "inhibition at 50 µg/mL", "setting": "MCF7 [2]", "value": 5, "unit": "%"}, {"measurement": "zone of inhibition at 1 µg/mL", "setting": "Pseudomonas aeruginosa", "value": 13, "unit": "mm"}, {"measurement": "zone of inhibition at 1 µg/mL", "setting": "Staphylococcus aureus", "value": 8, "unit": "mm"}, {"measurement": "inhibition at 100 µg/mL", "setting": "MCF7 [3]", "value": 10, "unit": "%"}, {"measurement": "zone of inhibition at 1 µg/mL", "setting": "Escherichia coli", "value": 3, "unit": "mm"}, {"measurement": "zone of inhibition at 1 µg/mL", "setting": "Bacillus subtilis", "value": 11, "unit": "mm"}]}
{"smiles": "COc1cccc2c1C(=O)c1c(O)c3c(c(O)c1C2=O)C[C@@](O)(C(=O)CO)C[C@@H]3O[C@H]1C[C@H](N)[C@H](O)[C@H](C)O1", "note": "[DOXORUBICIN]", "values": [{"measurement": "inhibition at 25 µg/mL", "setting": "MCF7 [1]", "value": 6, "unit": "%"}, {"measurement": "inhibition at 50 µg/mL", "setting": "MCF7 [2]", "value": 15, "unit": "%"}, {"measurement": "inhibition at 100 µg/mL", "setting": "MCF7 [3]", "value": 50, "unit": "%"}]}
{"smiles": "N#Cc1c(-c2ccc(Cl)cc2)cc(-c2cccs2)nc1O[C@@H]1O[C@H](CO)[C@H](O)[C@H]1O", "values": [{"measurement": "zone of inhibition at 1 µg/mL", "setting": "Pseudomonas aeruginosa", "value": 9, "unit": "mm"}, {"measurement": "zone of inhibition at 1 µg/mL", "setting": "Staphylococcus aureus", "value": 3, "unit": "mm"}, {"measurement": "zone of inhibition at 1 µg/mL", "setting": "Escherichia coli", "value": 2, "unit": "mm"}, {"measurement": "zone of inhibition at 1 µg/mL", "setting": "Bacillus subtilis", "value": 3.5, "unit": "mm"}]}
{"smiles": "CC(=O)OC[C@H]1O[C@@H](Oc2nc(-c3cccs3)cc(-c3ccc(Cl)cc3)c2C#N)[C@H](OC(C)=O)[C@@H]1OC(C)=O", "values": [{"measurement": "inhibition at 25 µg/mL", "setting": "MCF7 [1]", "value": 2, "unit": "%"}, {"measurement": "inhibition at 50 µg/mL", "setting": "MCF7 [2]", "value": 7, "unit": "%"}, {"measurement": "zone of inhibition at 1 µg/mL", "setting": "Pseudomonas aeruginosa", "value": 25, "unit": "mm"}, {"measurement": "zone of inhibition at 1 µg/mL", "setting": "Staphylococcus aureus", "value": 9, "unit": "mm"}, {"measurement": "inhibition at 100 µg/mL", "setting": "MCF7 [3]", "value": 12, "unit": "%"}, {"measurement": "zone of inhibition at 1 µg/mL", "setting": "Escherichia coli", "value": 3, "unit": "mm"}, {"measurement": "zone of inhibition at 1 µg/mL", "setting": "Bacillus subtilis", "value": 8, "unit": "mm"}]}
{"smiles": "CC(=O)OC[C@H]1O[C@@H](O[C@H]2[C@H](OC(C)=O)[C@@H](OC(C)=O)[C@H](Oc3nc(-c4cccs4)cc(-c4ccc(Cl)cc4)c3C#N)O[C@@H]2COC(C)=O)[C@H](OC(C)=O)[C@@H](OC(C)=O)[C@H]1OC(C)=O", "values": [{"measurement": "inhibition at 25 µg/mL", "setting": "MCF7 [1]", "value": 0, "unit": "%"}, {"measurement": "inhibition at 50 µg/mL", "setting": "MCF7 [2]", "value": 5, "unit": "%"}, {"measurement": "inhibition at 100 µg/mL", "setting": "MCF7 [3]", "value": 10, "unit": "%"}]}
{"smiles": "CC1(C)S[C@@H]2[C@H](NC(=O)[C@H](N)c3ccccc3)C(=O)N2[C@H]1C(=O)O", "note": "[AMPICILLIN]", "values": [{"measurement": "zone of inhibition at 1 µg/mL", "setting": "Pseudomonas aeruginosa", "value": 23, "unit": "mm"}, {"measurement": "zone of inhibition at 1 µg/mL", "setting": "Staphylococcus aureus", "value": 7, "unit": "mm"}, {"measurement": "zone of inhibition at 1 µg/mL", "setting": "Escherichia coli", "value": 2, "unit": "mm"}, {"measurement": "zone of inhibition at 1 µg/mL", "setting": "Bacillus subtilis", "value": 6, "unit": "mm"}]}
{"smiles": "CC(=O)OC[C@H]1O[C@@H](Oc2nc(-c3cccs3)cc(-c3ccc(Cl)cc3)c2C#N)[C@H](OC(C)=O)[C@H]1OC(C)=O", "values": [{"measurement": "inhibition at 25 µg/mL", "setting": "MCF7 [1]", "value": 0, "unit": "%"}, {"measurement": "inhibition at 50 µg/mL", "setting": "MCF7 [2]", "value": 0, "unit": "%"}, {"measurement": "inhibition at 100 µg/mL", "setting": "MCF7 [3]", "value": 8, "unit": "%"}]}
{"smiles": "CC(=O)OC[C@H]1O[C@@H](Oc2nc(-c3cccs3)cc(-c3ccc(Cl)cc3)c2C#N)[C@H](OC(C)=O)[C@@H](OC(C)=O)[C@H]1OC(C)=O", "values": [{"measurement": "inhibition at 25 µg/mL", "setting": "MCF7 [1]", "value": 0, "unit": "%"}, {"measurement": "inhibition at 50 µg/mL", "setting": "MCF7 [2]", "value": 5, "unit": "%"}, {"measurement": "zone of inhibition at 1 µg/mL", "setting": "Pseudomonas aeruginosa", "value": 26, "unit": "mm"}, {"measurement": "zone of inhibition at 1 µg/mL", "setting": "Staphylococcus aureus", "value": 12, "unit": "mm"}, {"measurement": "inhibition at 100 µg/mL", "setting": "MCF7 [3]", "value": 20, "unit": "%"}, {"measurement": "zone of inhibition at 1 µg/mL", "setting": "Escherichia coli", "value": 5, "unit": "mm"}, {"measurement": "zone of inhibition at 1 µg/mL", "setting": "Bacillus subtilis", "value": 10, "unit": "mm"}]}
{"smiles": "N#Cc1c(-c2ccc(Cl)cc2)cc(-c2cccs2)nc1O[C@@H]1O[C@H](CO)[C@H](O)[C@H](O)[C@H]1O", "values": [{"measurement": "zone of inhibition at 1 µg/mL", "setting": "Pseudomonas aeruginosa", "value": 0, "unit": "mm"}, {"measurement": "zone of inhibition at 1 µg/mL", "setting": "Staphylococcus aureus", "value": 0, "unit": "mm"}, {"measurement": "zone of inhibition at 1 µg/mL", "setting": "Escherichia coli", "value": 0, "unit": "mm"}, {"measurement": "zone of inhibition at 1 µg/mL", "setting": "Bacillus subtilis", "value": 0, "unit": "mm"}]}
